Assay results reported in ChEMBL document CHEMBL1150416, “Design, synthesis and spectroscopic studies of resveratrol aliphatic acid ligands of human serum albumin” (Bioorg Med Chem, 2008).

Tests used:
[1] = Solubility in phosphate buffer assessed per 100 g at pH 7; format: physicochemical
How it was run: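 Excess solid stirred 1 h with pure water or 50 mM phosphate buffer (pH 7; 20 mM NaH2PO4 + 30 mM Na2HPO4) in a sealed dual-wall flask held at 295 K by circulating water. The solid was removed by two 2-min centrifugations. Dissolved content was read by UV–vis at 304 nm and converted using an extinction coefficient of 33,913 M-1 cm-1.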

Albumin [2] = biological target: T1, Albumin (Homo sapiens, UniProt P02768); assay: Binding affinity to human serum albumin by fluorescence quenching measurement; format: ADME; conditions: isolated protein
T1 sequence (P02768 whole entry): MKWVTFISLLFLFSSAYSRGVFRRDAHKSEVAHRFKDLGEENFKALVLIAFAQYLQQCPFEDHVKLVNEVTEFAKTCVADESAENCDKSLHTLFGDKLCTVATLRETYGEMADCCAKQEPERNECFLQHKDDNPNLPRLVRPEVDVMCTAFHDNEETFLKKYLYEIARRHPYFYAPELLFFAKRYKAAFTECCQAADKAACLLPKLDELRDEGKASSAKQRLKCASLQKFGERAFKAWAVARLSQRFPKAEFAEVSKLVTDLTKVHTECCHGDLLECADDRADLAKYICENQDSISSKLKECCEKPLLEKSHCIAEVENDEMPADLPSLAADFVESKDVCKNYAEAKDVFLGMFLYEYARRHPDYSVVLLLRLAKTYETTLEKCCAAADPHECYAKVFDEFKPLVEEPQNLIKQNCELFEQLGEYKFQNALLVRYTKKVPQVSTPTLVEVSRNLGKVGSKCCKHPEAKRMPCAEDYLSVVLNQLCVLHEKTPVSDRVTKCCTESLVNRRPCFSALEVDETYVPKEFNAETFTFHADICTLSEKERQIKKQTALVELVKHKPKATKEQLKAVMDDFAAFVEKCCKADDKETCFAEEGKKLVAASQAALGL
How it was run: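 HSA intrinsic (Trp) fluorescence quenching at 298 K in 50 mM phosphate buffer, pH 7. HSA was held at a fixed level while compound amounts were increased. Excitation 280 nm, emission recorded 290–360 nm, intensity taken at 350 nm; samples read 2 min after mixing, with buffer blanks. Ka was obtained by fitting the modified Stern–Volmer equation.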

Albumin [3] = biological target: T1, Albumin; assay: Binding affinity to human serum albumin assessed as increase in drug-induced fluorescence at 4 uM by fluorescence enhancing measurement; format: ADME; conditions: isolated protein
How it was run: (§1)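 HSA binding was read as the resveratrol-moiety fluorescence at 388 nm. The compound was fixed at 4 µM in 50 mM phosphate buffer, pH 7, with HSA either fixed at 4 µM or increased from 2 to 16 µM, at 298 K. Solutions were read 2 min after mixing against buffer/HSA blanks. Ka came from a non-linear fit of fluorescence versus [HSA].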

[4] = Solubility in over saturated phosphate buffer assessed per 100 g at pH 7 after 2 mins; format: physicochemical; conditions: pH 7, 2 min
How it was run: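 Over-saturated solution made by tapping a suspension in 50 mM phosphate buffer (pH 7) for 2 min at 295 K. Content was read by UV–vis at 304 nm and converted using an extinction coefficient of 33,913 M-1 cm-1.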

[5] = Aqueous solubility assessed per 100 g in pure water; conditions: pH 7
Albumin [6] = biological target: T1, Albumin; assay: Binding affinity to human serum albumin at 4 uM by fluorescence enhancing measurement; format: ADME; conditions: isolated protein; how it was run: as §1
Albumin [7] = biological target: T1, Albumin; assay: Binding affinity to human serum albumin at 4 uM by UV-vis measurement; format: ADME
How it was run: (§2)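 The compound was held at 4 µM in 50 mM phosphate buffer, pH 7 (20 mM NaH2PO4 and 30 mM Na2HPO4), and HSA was added at increasing concentrations. UV–vis absorbance of the compound was read at 318 nm, 2 min after thorough mixing. Buffers without HSA and with matching HSA levels served as blanks. Each compound solution was used only once.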

Albumin [8] = biological target: T1, Albumin; assay: Binding affinity to human serum albumin assessed as decrease in UV absorbance by UV-vis measurement; format: ADME; design: scale not given: the % may be the effect or the level left; conditions: isolated protein; how it was run: as §2

SMILES | solubility [1] | Ka (Albumin [2]) | Activity (Albumin [3]) | solubility [4] | solubility [5] | Ka (Albumin [6]) | Kd (Albumin [7]) | Ka (Albumin [7]; human, isolated protein, 4 µM) | Activity (Albumin [8])
O=C(O)COc1ccc(/C=C/c2cc(O)cc(O)c2)cc1 | 313.8 mg | 2.95 ×10⁵ /M | 50% | 867.8 mg | 80.91 mg | – | – | – | –
COC(=O)CCCCCOc1ccc(/C=C/c2cc(O)cc(O)c2)cc1 | 0.085 mg | 3.05 ×10⁵ /M | – | – | 0.032 mg | – | – | – | –
CCOC(=O)COc1ccc(/C=C/c2cc(O)cc(O)c2)cc1 | 1.4 mg | 1.14 ×10⁵ /M | – | – | 1.93 mg | – | – | – | –
O=C(O)CCCCCOc1ccc(/C=C/c2cc(O)cc(O)c2)cc1 [RESVERATROL HEXANOIC ACID] | 10.54 mg | 67 ×10⁵ /M | – | – | 4.52 mg | 31.2 ×10⁵ /M | 382 nM | 26.2 ×10⁵ /M | 20%
Oc1ccc(/C=C/c2cc(O)cc(O)c2)cc1 [RESVERATROL] | 3.24 mg | 1.64 ×10⁵ /M | – | – | 3.24 mg | – | – | – | –
